ChEMBL document CHEMBL1127046, “Antitumor agents. 3. Synthesis and biological activity of 4 beta-alkyl derivatives containing hydroxy, amino, and amido groups of 4'-O-demethyl-4-desoxypodophyllotoxin as antitumor agents” (J Med Chem, 1993)

Experiments:
P388 [1] = assay: Cytotoxicity against P388 leukemia; format: functional, cell-based; details: Mus musculus
[2] = Inhibition of DNA topoisomerase II from rat liver measured as 50% reduction in the amount of minicircle DNA relative to the control
Tubulin = Tubulin (Bos taurus, UniProt Q6B856+Q862L2+Q862F3); assay: Drug concentration needed to produce a 50% reduction of bovine brain tubulin polymerization relative to the control
ACHN = assay: Inhibition of growth of renal cancer ACHN cell line; format: functional; details: Homo sapiens, read-out: ED50 (the source's name)
In short: (§1)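 Human tumour cell lines plated and grown 24 h in a CO2 incubator, then exposed to compound for 96 or 4 h. Cells counted by hemocytometer. IC50 is the concentration giving 50% reduction in cell number versus untreated control.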

[3] = Inhibition of growth of colon carcinoma COLO 2-1 cell line; format: functional; details: Homo sapiens, read-out: ED50 (the source's name)
In short: (§2)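 Cells were seeded and cultured for 24 h, then exposed to drug for 96 or 4 h. Cells were counted by hemocytometer. IC50 is the concentration giving a 50% reduction in cell number relative to control.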

COLO 320DM = assay: Inhibition of growth of colon cancer COLO 320DM cell line; format: functional; details: Homo sapiens, read-out: ED50 (the source's name); in short: as §2
Homo sapiens = species: Homo sapiens; assay: Inhibition of growth of hepatoma HLE cell line; format: functional; details: read-out: ED50 (the source's name); in short: as §2
[4] = Inhibition of growth of renal cancer G-402 cell line; format: functional; details: Homo sapiens, read-out: ED50 (the source's name); in short: as §1
[5] = Inhibition of growth of hepatoma HLF cell line; format: functional; details: Homo sapiens, read-out: ED50 (the source's name); in short: as §2
[6] = system: Lewis lung carcinoma cell line; assay: Increased life span at the lewis lung dose of 0.77 (mg/kg/day); format: functional, Mus musculus
[7] = system: Lewis lung carcinoma cell line; assay: Increased life span at the lewis lung dose of 1.3 (mg/kg/day); format: functional, Mus musculus
[8] = system: Lewis lung carcinoma cell line; assay: Increased life span at the lewis lung dose of 2.3 (mg/kg/day); format: functional, Mus musculus
[9] = system: Lewis lung carcinoma cell line; assay: Increased life span at the lewis lung dose of 4 (mg/kg/day); format: functional, Mus musculus
[10] = system: Lewis lung carcinoma cell line; assay: Increased life span at the lewis lung dose of 7 (mg/kg/day); format: functional, Mus musculus
[11] = system: Lewis lung carcinoma cell line; assay: Mean body weight change after inoculation of 3.2 x 10 e 5 cells iv and administration of compounds iv from days 1-5 at the dose of 0.77 (mg/kg/day); format: functional, Mus musculus
In short: (§3)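 Male BDF1 mice (5 weeks) given 3.2 x 10^5 Lewis lung carcinoma cells iv on day 0, then dosed iv on days 1–5. Seven mice per group, 14 controls. Mean body weight change (g) taken from day 0 to day 6.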

[12] = system: Lewis lung carcinoma cell line; assay: Mean body weight change after inoculation of 3.2 x 10 e 5 cells iv and administration of compounds iv from days 1-5 at the dose of 1.3 (mg/kg/day); format: functional, Mus musculus; in short: as §3
[13] = system: Lewis lung carcinoma cell line; assay: Mean body weight change after inoculation of 3.2 x 10 e 5 cells iv and administration of compounds iv from days 1-5 at the dose of 2.3 (mg/kg/day); format: functional, Mus musculus; in short: as §3
[14] = system: Lewis lung carcinoma cell line; assay: Mean body weight change after inoculation of 3.2 x 10 e 5 cells iv and administration of compounds iv from days 1-5 at the dose of 4 (mg/kg/day); format: functional, Mus musculus; in short: as §3
[15] = system: Lewis lung carcinoma cell line; assay: Mean body weight change after inoculation of 3.2 x 10 e 5 cells iv and administration of compounds iv from days 1-5 at the dose of 7 (mg/kg/day); format: functional, Mus musculus; in short: as §3
P388 [16] = assay: Antitumor activity in vivo expressed as the percentage increase in life span at the P388 dose of 1..3 (mg/kg/day); format: functional, Mus musculus
In short: (§4)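 P388 leukaemia, 1 × 10^6 cells given sc to male CDF1 mice (5 weeks old) on day 0. Drug was dosed iv on days 1–5 in saline with 3.5% DMSO and 6.5% Tween 80. Groups had 7 mice; controls had 10. ILS was calculated from mean survival time of treated versus control mice, excluding 30-day survivors.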

P388 [17] = assay: Antitumor activity in vivo expressed as the percentage increase in life span at the P388 dose of 2.3 (mg/kg/day); format: functional, Mus musculus; in short: as §4
P388 [18] = assay: Antitumor activity in vivo expressed as the percentage increase in life span at the P388 dose of 4 (mg/kg/day); format: functional, Mus musculus; in short: as §4
[19] = Inhibition of growth of lung non-small cell carcinoma PC-7 cell line; format: functional; details: Homo sapiens, read-out: ED50 (the source's name); in short: as §2
[20] = Inhibition of growth of lung small cell carcinoma RERF-LC-MA cell line; format: functional; details: Homo sapiens; read-out: ED50 (the source's name); in short: as §2
SBC-3 = assay: Inhibition of growth of lung small cell carcinoma SBC-3 cell line; format: functional; details: Homo sapiens, read-out: ED50 (the source's name); in short: as §1
[21] = system: Lewis lung carcinoma cell line; assay: Percentage inhibition of tumor growth at the lewis lung dose of 7 (mg/kg/ day); format: functional, Mus musculus
In short: (§5)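 Lewis lung carcinoma fragments (2 mm3) implanted sc into male BDF1 mice (5 weeks) on day 0. Compound given iv on days 4–8, in saline or saline with 3.5% DMSO and 6.5% Tween 80. Seven mice per group, 10 controls. Percent inhibition from mean tumour weight versus control on day 17; p<0.05, 0.01 or 0.001 versus control.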

Mus musculus = assay: The number of mice survived for 30 days at the dose of 5 (mg/kg/day); format: functional
A549 = assay: Inhibition of growth lung non-small cell carcinoma A-549 cell line; format: functional; details: Homo sapiens, read-out: ED50 (the source's name); in short: as §2
[22] = system: Lewis lung carcinoma cell line; assay: Percentage inhibition of tumor growth at the lewis lung dose of 4 (mg/kg/ day); format: functional, Mus musculus; in short: as §5

With `COc1cc([C@@H]2c3cc4c(cc3[C@@H](CCN(C)Cc3ccncc3)C3COC(=O)[C@@H]32)OCO4)cc(OC)c1O.Cl.Cl` (some centres undefined) the IC50 (P388 [1]) was 0.1 µM, the IC50 [2] was 31.4 µM and the IC50 (Tubulin) was over 100 µM.

Molecule `COc1cc([C@@H]2c3cc4c(cc3[C@@H](CCN(C)CCN3CCCCC3)C3COC(=O)[C@@H]32)OCO4)cc(OC)c1O.Cl.Cl` (some centres undefined) has an EC50 (ACHN) of 2.7 µg/mL, an EC50 [3] of 29 µg/mL and an EC50 (COLO 320DM) of 3.2 µg/mL. For the same molecule, the EC50 (Homo sapiens) was 0.36 µg/mL, the EC50 [4] was 0.35 µg/mL and the EC50 [5] was 4 µg/mL. For the same molecule, the ILS max [6] was 20%, the ILS max [7] was 14% and the ILS max [8] was 75%. For the same molecule, the ILS max [9] was 108%, the ILS max [10] was 55% and the bwc [11] was 0.7 g. The bwc [12] was 0.1 g, the bwc [13] was -0.6 g and the bwc [14] was -1 g. For the same molecule, the bwc [15] was -3.5 g, the ILS max (P388 [16]) was 131% and the ILS max (P388 [17]) was 165%. It also gave an ILS max (P388 [18]) of 259%, an EC50 [19] of 4.4 µg/mL and an EC50 [20] of 27 µg/mL. For the same molecule, the EC50 (SBC-3) was 0.54 µg/mL, the IC50 [2] was 60.9 µM and the IC50 (Tubulin) was over 167 µM. The Inhibition [21] was 97%, the Survivors (Mus musculus) was 6 and the EC50 (A549) was 1.8 µg/mL. The Inhibition [22] was 72%.

For `COc1cc([C@@H]2c3cc4c(cc3[C@@H](CCN(C)CCCN(C)C)C3COC(=O)[C@@H]32)OCO4)cc(OC)c1O.Cl.Cl` (some centres undefined), the IC50 (P388 [1]) was 0.055 µM, the IC50 [2] was 26.9 µM and the IC50 (Tubulin) was over 100 µM.

In the case of `COc1cc([C@@H]2c3cc4c(cc3[C@@H](CCN(C)CCCCCCN(C)C)C3COC(=O)[C@@H]32)OCO4)cc(OC)c1O.Cl.Cl` (some centres undefined), the IC50 (P388 [1]) is reported as 0.037 µM, the IC50 [2] is reported as 30 µM and the IC50 (Tubulin) is reported as over 133 µM.

With `COc1cc([C@@H]2c3cc4c(cc3[C@@H](CCN(C)Cc3ccccn3)C3COC(=O)[C@@H]32)OCO4)cc(OC)c1O.Cl.Cl` (some centres undefined) the IC50 (P388 [1]) was 0.14 µM, the IC50 [2] was 31.4 µM and the IC50 (Tubulin) was over 100 µM.

`COc1cc([C@@H]2c3cc4c(cc3[C@@H](CCN(C)CCN3CCOCC3)C3COC(=O)[C@@H]32)OCO4)cc(OC)c1O.Cl.Cl` (some centres undefined) showed an IC50 (P388 [1]) of 0.26 µM, an IC50 [2] of 116 µM and an IC50 (Tubulin) of over 167 µM.

`COc1cc([C@@H]2c3cc4c(cc3[C@@H](CCNCCN(C)C)C3COC(=O)[C@@H]32)OCO4)cc(OC)c1O.Cl.Cl` (some centres undefined) gave an IC50 (P388 [1]) of 0.04 µM, an IC50 [2] of 13.3 µM and an IC50 (Tubulin) of over 100 µM.

With `COc1cc([C@@H]2c3cc4c(cc3[C@@H](CCN(C)N3CCN(C)CC3)C3COC(=O)[C@@H]32)OCO4)cc(OC)c1O.Cl.Cl` (some centres undefined) the IC50 (P388 [1]) was 0.0043 µM, the IC50 [2] was 32.3 µM and the IC50 (Tubulin) was over 100 µM.

Molecule `CCN(CC)CCN(C)CC[C@@H]1c2cc3c(cc2[C@@H](c2cc(OC)c(O)c(OC)c2)[C@H]2C(=O)OCC12)OCO3.Cl.Cl` (some centres undefined) has an IC50 (P388 [1]) of 0.037 µM, an IC50 [2] of 53.8 µM and an IC50 (Tubulin) of over 100 µM.

`COc1cc([C@@H]2c3cc4c(cc3[C@@H](CC(=O)O)C3COC(=O)[C@@H]32)OCO4)cc(OC)c1O` (some centres undefined) gave an IC50 (P388 [1]) of 15 µM.

For `COc1cc([C@@H]2c3cc4c(cc3[C@@H](CCCO)C3COC(=O)[C@@H]32)OCO4)cc(OC)c1O` (some centres undefined), the IC50 (P388 [1]) was 0.05 µM, the IC50 [2] was 42.1 µM and the IC50 (Tubulin) was 26 µM.

In the case of `COc1cc([C@@H]2c3cc4c(cc3[C@@H](CCO)C3COC(=O)[C@@H]32)OCO4)cc(OC)c1O` (some centres undefined), the IC50 (P388 [1]) is reported as 0.05 µM, the IC50 [2] is reported as 13.8 µM and the IC50 (Tubulin) is reported as 2 µM.

`COc1cc([C@@H]2c3cc4c(cc3[C@@H](CC(=O)NCCc3cccn3C)C3COC(=O)[C@@H]32)OCO4)cc(OC)c1O.Cl` (some centres undefined) showed an IC50 (P388 [1]) of 1.5 µM and an IC50 (Tubulin) of over 100 µM.

Work on `COc1cc([C@@H]2c3cc4c(cc3[C@@H](CCN(C)CCO)C3COC(=O)[C@@H]32)OCO4)cc(OC)c1O.Cl` (some centres undefined) yielded an IC50 (P388 [1]) of 0.07 µM, an IC50 [2] of 17.2 µM and an IC50 (Tubulin) of over 100 µM.
